The text below walks through data of PMC6133078 (European Journal of Drug Metabolism and Pharmacokinetics, 2018).

Series [1] relates to xenograft. The following applies: xenograft mice model; preliminary studies; cited from earlier work.
The subject of series [2] is several cancer cell lines, such as lung, breast, ovarian, colon, prostate cancer, leukemia, lymphoma and osteosarcoma. The following applies: according to the data in vitro; cited from earlier work.
Series [3] is described as follows: Stability tests of puquitinib in human plasma QC samples. In kind it is physicochemical. The following applies: in words. An outline of the steps: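 Plasma QC samples (3.00, 250.00, 400.00 ng/mL) were tested three ways: extracted samples at room temperature for about 72 h; three freeze (−80 °C) and thaw (room temperature) cycles within a month, analysed in triplicate; and storage at −80 °C for 1 month. Quantified by HPLC–MS/MS against same-day calibration; accuracy given as RE%.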

pIC50: −log10 of the molar value. Structures can show the parent of a compound that is named as a salt.

Take `c1cnc2ccc(Nc3nc(NC4CC4)c4nc[nH]c4n3)cc2c1` [puquitinib, Puquitinib mesylate]: the antitumor efficacy entry in series [1] is “clear antitumor efficacy”. Moreover, the negative-log IC50 (pIC50) in series [2] is 5.70 to 6.30. Also, the “stability during short-term, freeze and thaw and long-term tests” value in series [3] was “good stability”.
